Measurements reported in ChEMBL document CHEMBL2163259, “ADME-guided design and synthesis of aryloxanyl pyrazolone derivatives to block mutant superoxide dismutase 1 (SOD1) cytotoxicity and protein aggregation: potential application for the treatment of amyotrophic lateral sclerosis” (J Med Chem, 2012).
Converted amounts (≈) assume the structure as drawn. The source made the active and inactive calls.

Tests used:
[1] = system: Superoxide dismutase [Cu-Zn] (Homo sapiens), P00441 [G94A]; assay: Inhibition of SOD1 G93A mutant aggregation-induced cytotoxicity in rat PC12 cells assessed as cell viability incubated for 24 hrs and measured 72 hrs post compound dose by cytotoxicity protection assay; type: cell-based; conditions: PC-12
Chain of Superoxide dismutase [Cu-Zn] (Homo sapiens), P00441 [G94A] (P00441 whole entry G94A, the tested form may be a part): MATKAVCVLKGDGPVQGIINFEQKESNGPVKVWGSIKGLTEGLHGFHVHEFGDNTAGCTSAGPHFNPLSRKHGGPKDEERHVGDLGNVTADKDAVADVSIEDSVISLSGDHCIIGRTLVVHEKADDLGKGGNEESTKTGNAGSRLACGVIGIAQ
How it was run: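 PC12 cells expressing G93A SOD1-YFP fusion seeded 15000 cells/well, grown 24 h before dosing. 12-point dose response, top 32 μM, twofold dilutions. After 24 h, MG132 added (100 nM final). Viability measured 48 h later with Calcein-AM (1 μM final, 20 min, room temperature) fluorescence. EC50 derived from dose-response.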

Mus musculus [2] = assay: Neuroprotective activity in SOD1 G93A mutant B6SJL mouse ALS model assessed as extension in life span at 22 mg/kg; type: functional
Mus musculus [3] = assay: Neuroprotective activity in SOD1 G93A mutant B6SJL mouse ALS model assessed as extension of life span at 16 mg/kg; type: functional
Liver microsomes [4] = assay: Drug metabolism in rat liver microsomes assessed as sulfoxide metabolite formation at 15 uM incubated for 5 to 60 mins in presence of NADPH by HPLC analysis; type: ADME, Microsome
How it was run: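 Substrate (15 μM) incubated at 37 °C with rat liver microsomes plus NADPH-regenerating system for 0–60 min. Reaction stopped with acetonitrile, chilled at −78 °C, centrifuged. Supernatant run on isocratic HPLC (acetonitrile/water 25/75, 0.1% TFA). Sulfoxide identified against synthetic sulfoxide and sulfone standards (10 μM) by retention time.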

Liver microsomes [5] = assay: Drug metabolism in rat liver microsomes assessed as sulfoxide metabolite formation at 5 uM incubated for 10 to 60 mins in presence of NADPH by HPLC analysis LC/MS/MS analysis; type: ADME, Microsome
How it was run: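 Duplicate incubations at 5 μM with or without rat liver microsomes, with and without NADPH, for 0, 10, 20, 40 and 60 min. Protein precipitated with acetonitrile containing internal standard. Supernatant analysed by LC/MS/MS (C18, acetonitrile-water gradient, ESI, MRM). Controls lacked microsomes or compound.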

[6] = Drug metabolism in rat liver microsomes at 15 uM after 20 mins in presence of NADPH; type: ADME, Microsome; conditions: read-out: Drug metabolism
How it was run: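 Rat liver microsomes (1 mg/mL protein) in PBS pH 7.4 with NADPH-regenerating system (1.3 mM NADP+, 3.3 mM glucose-6-phosphate, 0.4 U/mL G6PDH, 3.3 mM MgCl2). Compound at 15 μM, 37 °C for 0 and 20 min. HPLC on C18 (acetonitrile/water 25/75, 0.1% TFA). Peak-area response ratio to internal standard, normalised to t = 0.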

Cerebral cortex neuron = assay: Cytoprotection in rat Primary cortical neurons incubated for 24 hrs and measured 72 hrs post compound dose by cytotoxicity protection assay; type: functional, cell-based
How it was run: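 Primary cortical neurons from E18 Sprague-Dawley or Fischer 344 rat brain, dissociated with papain (2 mg/mL, 30 min, 37 °C), plated on poly-D-lysine at 20,000 cells/well, cultured 5 days (~90% neurons). Six-point dose response from 100 μM top, roughly one-third dilutions; 24 h pre-incubation, then MG132 100 nM. Viability read 48 h later by Calcein-AM (1 μM, 20 min, RT) fluorescence. Active = viability ≥5 SD above MG132 controls.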

Caco-2 [7] = assay: (§1) Apparent permeability from basolateral to apical side in human Caco2 cells; type: ADME, cell-based
Caco-2 [8] = assay: (§2) Apparent permeability from apical to basolateral side in human Caco2 cells; type: ADME, cell-based
[9] = Efflux ratio of permeability from basolateral to apical side over apical to basolateral side in human Caco2 cells; type: ADME, cell-based; conditions: Caco-2
[10] = Half life in mouse microsomes at 5 uM incubated for 1 hr at 37 degC in presence of NADPH; type: ADME, Microsome
[11] = Half life in human microsomes at 5 uM incubated for 1 hr at 37 degC in presence of NADPH; type: ADME, Microsome
[12] = Aqueous solubility of the compound in PBS after 45 mins; type: physicochemical
[13] = Aqueous solubility of the compound in PBS after 16 hrs; type: physicochemical
[14] = as §1; type: ADME, cell-based; conditions: Caco-2
[15] = as §2; type: ADME, cell-based; conditions: Caco-2
[16] = Intrinsic clearance in human microsomes at 5 uM incubated for 1 hr at 37 degC in absence of NADPH; type: ADME, Microsome
[17] = Intrinsic clearance in human microsomes at 5 uM incubated for 1 hr at 37 degC in presence of NADPH; type: ADME, Microsome
[18] = Intrinsic clearance in mouse microsomes at 5 uM incubated for 1 hr at 37 degC in presence of NADPH; type: ADME, Microsome

Compound `Cc1cc(S(=O)(=O)Cc2cc(=O)[nH][nH]2)c(C)cc1Cl` has an Activity [1] of 100%.

For `Cc1cc([S+]([O-])Cc2cc(=O)[nH][nH]2)c(C)cc1Cl` (stereo not drawn), the Activity [1] was 100%.

For `O=c1cc(CSc2cc(Cl)cc(Cl)c2)[nH][nH]1`, the Activity [1] was 100%.

Work on `O=c1cc(COc2cc(F)cc(F)c2)[nH][nH]1` yielded an Activity [1] of 100%.

In the case of `O=c1cc(COc2cc(C(F)(F)F)cc(C(F)(F)F)c2)[nH][nH]1`, the Activity [1] is reported as 100%.

In the case of `Nc1nc2ccc(OC(F)(F)F)cc2s1` [RILUZOLE], the Activity (Mus musculus [2]) is reported as 11% and the Activity (Mus musculus [3]) is reported as 7.5%.

With `O=c1cc(CSc2ccc(Cl)cc2)[nH][nH]1` the Drug metabolism (Liver microsomes [4]) was “Active”, the Drug metabolism (Liver microsomes [5]) was “Active” and the metabolised at 20 min, 15 µM [6] was 88%. The Activity [1] was 100%.

`CC(C)(C)c1cccc(OCc2cc(=O)[nH][nH]2)c1` showed an Activity [1] of 100%.

With `CCc1cccc(OCc2cc(=O)[nH][nH]2)c1` the Activity [1] was 100%.

In the case of `O=c1cc(COc2cccc(-c3ccccc3)c2)[nH][nH]1`, the Activity [1] is reported as 100%.

For `O=c1cc(CSc2c(Cl)cccc2Cl)[nH][nH]1`, the Activity [1] was 100% and the Activity (Cerebral cortex neuron) was “Active”.

With `O=c1cc(CS(=O)(=O)c2ccc(Cl)cc2)[nH][nH]1` the Activity [1] was 100%.

`O=c1cc(COc2cc(Br)cc(Br)c2)[nH][nH]1` showed an Activity [1] of 100%.

In the case of `Cc1cc(-c2ccccc2)nnc1NCCN1CCOCC1` [MINAPRINE], the metabolised at 20 min, 15 µM [6] is reported as 41%.

`CCc1ccc(OCc2cc(=O)[nH][nH]2)cc1` gave an Activity [1] of 100%.

In the case of `O=c1cc(COc2cccc(Br)c2)[nH][nH]1`, the Activity [1] is reported as 100%.

Work on `O=c1cc(COc2cc(-c3ccccc3)cc(-c3ccccc3)c2)[nH][nH]1` yielded an Activity [1] of 100%.

`O=c1cc(COc2ccc(Cl)cc2)[nH][nH]1` showed a Papp (Caco-2 [7]) of 28 ×10⁻⁶ cm/s, a Papp (Caco-2 [8]) of 43 ×10⁻⁶ cm/s and an efflux ratio [9] of 0.6. The t1/2 ([10]; 1 h, 5 µM) was 2.38 h, the t1/2 ([11]; 1 h, 5 µM) was 2.32 h and the Activity [1] was 100%. The solubility ([12]; buffer, 0.75 h) was 250 µM (≈ 56.2 µg/mL) and the solubility ([13]; buffer, 16 h) was 250 µM (≈ 56.2 µg/mL).

With `O=c1cc(CS(=O)(=O)c2cc(Cl)cc(Cl)c2)[nH][nH]1` the Papp B→A [14] was 4.4 ×10⁻⁶ cm/s, the Papp A→B [15] was 27 ×10⁻⁶ cm/s and the efflux ratio [9] was 0.2. It also gave a half-life at 5 µM [10] greater than 1 h, a CLint scaled at 5 µM [16] of 1.3 mL/min/kg and a half-life at 5 µM [11] greater than 1 h. For the same compound, the Activity [1] was 100%, the solubility at 0.75 h ([12]; PBS) was no less than 500 µM and the solubility at 16 h ([13]; PBS) was no less than 500 µM. For the same compound, the CLint scaled at 5 µM [17] was 4.5 mL/min/kg, the Activity (Cerebral cortex neuron) was “Active” and the CLint scaled at 5 µM [18] was 15.3 mL/min/kg.

Work on `O=c1cc(C[S+]([O-])c2ccc(Cl)cc2)[nH][nH]1` (stereo not drawn) yielded an Activity [1] of 35%.
